Assay outcomes as filed in PubChem.
Mdm2 MdmX PPI – inhibitors of human Mdm2/MdmX interaction; O15151+Q00987; SaOS-2 split-luciferase Mdm2/MdmX complementation, luminescence; inhibition, % at 8 µM; 3% of 330,000 active; AID 485346;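 active = inhibition of at least 50% at 8 µM in the primary screen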
Target sequence (O15151 whole entry, looked up): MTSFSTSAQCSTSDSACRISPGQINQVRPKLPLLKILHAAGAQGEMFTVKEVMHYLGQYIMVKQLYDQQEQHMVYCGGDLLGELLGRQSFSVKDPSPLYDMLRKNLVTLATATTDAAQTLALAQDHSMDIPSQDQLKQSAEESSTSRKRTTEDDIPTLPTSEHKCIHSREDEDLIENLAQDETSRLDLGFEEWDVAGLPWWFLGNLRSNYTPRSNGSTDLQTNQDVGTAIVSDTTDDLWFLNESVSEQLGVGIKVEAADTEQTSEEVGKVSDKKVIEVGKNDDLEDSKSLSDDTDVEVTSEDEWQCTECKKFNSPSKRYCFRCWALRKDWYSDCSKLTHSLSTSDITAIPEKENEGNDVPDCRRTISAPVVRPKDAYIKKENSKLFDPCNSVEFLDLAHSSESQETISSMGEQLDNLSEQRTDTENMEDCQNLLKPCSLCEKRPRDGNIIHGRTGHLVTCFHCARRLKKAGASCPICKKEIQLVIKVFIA
Target sequence (Q00987 whole entry, looked up): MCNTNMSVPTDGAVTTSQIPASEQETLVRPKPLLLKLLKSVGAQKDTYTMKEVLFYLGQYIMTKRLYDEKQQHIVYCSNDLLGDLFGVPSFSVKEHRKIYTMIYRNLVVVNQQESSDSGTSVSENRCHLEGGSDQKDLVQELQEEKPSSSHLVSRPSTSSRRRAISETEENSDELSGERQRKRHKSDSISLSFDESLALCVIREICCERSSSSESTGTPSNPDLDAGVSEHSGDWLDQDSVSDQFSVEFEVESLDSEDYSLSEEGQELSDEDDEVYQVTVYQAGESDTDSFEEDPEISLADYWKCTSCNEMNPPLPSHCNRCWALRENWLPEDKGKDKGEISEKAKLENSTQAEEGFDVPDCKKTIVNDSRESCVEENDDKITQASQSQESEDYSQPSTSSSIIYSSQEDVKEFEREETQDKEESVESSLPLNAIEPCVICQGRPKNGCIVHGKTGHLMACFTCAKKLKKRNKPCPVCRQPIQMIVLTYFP
T cruzi repl – blocks replication of Trypanosoma cruzi; T. cruzi beta-gal in NIH3T3, luminescence, 90 h; inhibition, % (concentration not given with the values); 1.4% of 300,000 active;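 active = mean inhibition across valid replicates above about 55%, limit read from the data; inconclusive = mean below that limit but half or more replicates reach it; inactive = mean below it, under half of replicates reach it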;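 note: signal also drops with host cell toxicity which is not excluded here; higher percent means less beta-gal luminescence so fewer parasites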
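Assay system: NIH/3T3 fibroblasts plus reporter T. cruzi. Amount: NIH/3T3 cells, 5,000 per well. Buffer or medium: DMEM, 2% fetal bovine serum. Doses: compound pinned at 50 nL/well, DMSO. Schedule: ≥90 h infection period, 3 h prior cell attachment. Signal: luminescent β-galactosidase signal after 60 min lysis. Read-out: parasite load inhibition, %.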
SKKanGAS inh – inhibitors of SKKanGAS S. pyogenes growth in kanamycin (SK-promoter or general growth effect). AID 1662. 1.3% of 300,000 active. inhibition, % at 7.5 µM. BacTiter-Glo, 6 h;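 active = mean replicate score, as percent of positive control median, at least 50; inconclusive = mean below 50 but one replicate at or above 50; inactive = mean and every replicate below 50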;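 note: strain carries kanamycin resistance gene driven by streptokinase promoter and grows in 40 µg/ml kanamycin; loss of luminescence reflects streptokinase promoter inhibition or plain growth inhibition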
Calb FLC – affects C. albicans growth with fluconazole; growth inhibition, % (test concentration not listed); 0.57% of 300,000 active; C. albicans CaCi-2 (fluconazole-resistant clinical isolate) + fluconazole, Alamar Blue growth, 48 h;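 active = growth inhibition above about 58% in most replicates, limit read from the data, passing the limit was not always enough; inconclusive = exactly half the replicates above a set limit; inactive = most replicates below a set limit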;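 note: all wells also contain fluconazole at 8 µg/ml as a sub-toxic cotreatment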
CSC inhib – cancer stem cell inhibition. cancer stem cell-like cells viability, luminescence. inhibition, % at 7.5 µM. 1.1% of 300,000 active; in the data active = inhibition above about 75%; inconclusive = no clear call, values can overlap the other calls; tested in HMLE shEcad cells
Beta apoptosis – beta cell apoptosis inhibition; INS-1E cytokine-induced death, ATP luminescence, 48 h; percent of positive-control rescue, neutral wells zero; protection from apoptosis, % (no concentration beside the values); 0.8% of 300,000 active; AID 435005;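 active = Every replicate reaches about 75%, or at least half do and their mean reaches it too, limit read from the data; inconclusive = At least half of replicates reach the limit but their mean does not; inactive = Under half of replicates reach the limit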;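 note: higher means more ATP so stronger rescue from cytokine killing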
Mdm2-MdmX conf – confirmation of human Mdm2/MdmX interaction inhibitors. shares compounds with Mdm2 MdmX PPI. Mdm2-MdmX binding, luminescent assay. inhibition, % at 8 µM. 55% of 10,000 active. AID 489028; in the data active = inhibition above about 40%
Full FLuc ctr – inhibits full-length luciferase, flagging false Mdm2/MdmX hits | shares compounds with Mdm2 MdmX PPI | SaOS-2 full-length luciferase counterscreen, luminescence | 77% of 6,200 active | inhibition, % at 8 µM;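 active = mean inhibition at 8 µM reaching about 37%, which flags the compound as non-specific, limit read from the data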;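 note: p53-null SaOS-2 cells with luciferase driven by a doxycycline-inducible promoter; compound on cells about two nights before reading with doxycycline added after day one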
Numbers stand for hits; i = inactive; ? = inconclusive; nt = no result shown. Only some compounds are listed: those with a hit (about 5.7% of all), similar ones and a draw of the others.

SMILES | Mdm2 MdmX PPI | T cruzi repl | SKKanGAS inh | Calb FLC | CSC inhib | Beta apoptosis | Mdm2-MdmX conf | others
COCC1CCN(C(=O)c2ccc3oc(Cc4ccc(Cl)cc4)nc3c2)C1 (configuration not stated) | i | i | i | i | i | i | nt
O=C(Nc1ccc(F)cc1)Nc1sccc1-c1nc2ccccc2s1 | 68 | i | i | i | i | i | i | Full FLuc ctr=69
O=C(c1cc2ccccc2o1)N1CCN(c2ncccn2)CC1 | i | nt | nt | nt | i | i | nt
c1ccc2c(N3CCCCC3)nc(N3CCCCC3)nc2c1 | i | i | i | i | i | i | nt
O=C(NCc1cn(-c2ccccc2)nc1-c1ccccc1)c1cccc([N+](=O)[O-])c1 | i | ? | i | i | i | i | nt
CCOc1cccc2sc(N(CCCN(C)C)C(=O)c3ccc(C(=O)c4ccccc4)cc3)nc12 | 51 | i | i | i | i | i | i
Cc1cc(C(=O)OCC(=O)NCc2ccco2)c(C)n1-c1ccc(F)cc1 | 56 | i | i | i | i | i | 52 | Full FLuc ctr=66
C[C@H]1CN([C@@H](C)CO)C(=O)c2cc(NC(=O)C3CCCCC3)ccc2O[C@H]1CN(C)Cc1ccc(-c2ccccc2)cc1 | 81.3 | nt | nt | nt | i | i | i
COc1ccc(S(=O)(=O)N(C)c2ccc(C(=O)NCCC(C)C)cc2)cc1 | i | i | i | i | i | i | nt
Cc1[nH]c2ccccc2c1C(c1ccccn1)N1CCC(C)CC1 (configuration not stated) | 51 | i | i | i | i | i | i
CC(C)c1ccc(/C=N/NC(=O)CN(c2cccc(Cl)c2Cl)S(C)(=O)=O)cc1 | 61 | i | i | i | nt | i | i
Nc1c(S(=O)(=O)c2ccccc2)c2nc3ccccc3nc2n1/N=C/c1cccc(O)c1 | 67.1 | i | 56.4 | i | 103.6 | i | i
CCOc1ccc(CCNC(=O)COC(=O)c2ccc(OC(C)C)cc2)cc1OCC | i | i | i | i | i | i | nt
CSc1nc(Oc2ccc3ccccc3c2)c2ccccc2n1 | 55 | i | i | i | i | i | i
Cc1cc(N2CCN(C)CC2)nc2ccc(NC(=S)N3CCCCC3)cc12 | nt | i | nt | i | nt | nt | nt
C[C@@H]1CN([C@@H](C)CO)C(=O)c2cccc(NC(=O)Nc3ccc(F)cc3)c2O[C@@H]1CN(C)Cc1ccc(Oc2ccccc2)cc1 | 76 | nt | nt | nt | nt | i | i
COc1cc(-c2nc3ccc4ccccc4c3c3c2CCC3)cc(OC)c1O | i | i | i | i | i | i | nt
O=C(CN1C(=O)/C(=C/c2cccc(Cl)c2)SC1=S)NC1C=CS(=O)(=O)C1 (configuration not stated) | i | i | i | i | i | i | nt
Clc1ccc(N2CCN(c3ncnc4c3oc3ccccc34)CC2)cc1 | 57.9 | i | i | i | i | i | i
CC(C)c1ccc(N2C(=O)CC(Sc3nc4ccccc4o3)C2=O)cc1 (configuration not stated) | 100 | i | i | ? | i | nt | i
CC1=Nc2nc(N3CCCCCC3)c(C#N)c3c4c(nc(c23)N1)N(c1ccc2ccccc2c1)C(=O)C4 | i | i | i | i | i | i | nt
CCc1ccccc1OCC(=O)Nc1cccc(S(=O)(=O)NC2=NCCC2)c1 | i | nt | nt | nt | nt | nt | nt
CCN1CCN(Cc2ccc(NC(=O)c3ccc(C)c(NC(=O)c4cccc5[nH]ccc45)c3)cc2C(F)(F)F)CC1 | 55 | i | i | i | i | i | i
COc1cc(NC(=O)c2cc3c(C)nc4ccccc4c3o2)cc(OC)c1OC | 59.1 | i | i | i | i | i | i
C/C=C(/C)C(=O)OC1CC(C)(C)C[C@H]2C3=CC[C@@H]4[C@@]5(C)CCC(O[C@@H]6O[C@@H](C(=O)O)[C@@H](O)C(O[C@@H]7OC[C@H](O)[C@@H](O)[C@@H]7O[C@@H]7OC(CO)C(O)[C@@H](O)[C@@H]7O)C6O[C@@H]6OC(CO)C(O)C(O)C6O)[C@@](C)(CO)[C@@H]5CC[C@]4(C)[C@]3(C)CC(O)[C@@]12CO (some centres not stated) | 94.4 | nt | nt | nt | i | i | 47.8 | Full FLuc ctr=i
SMILES | Mdm2 MdmX PPI | T cruzi repl | SKKanGAS inh | Calb FLC | CSC inhib | Beta apoptosis | Mdm2-MdmX conf | others
CCOC(=O)c1sc2nc(CC(=O)OC)nc(N3CCN(c4ccccn4)CC3)c2c1C | i | i | i | i | i | i | nt
Cc1ccc(C(=O)c2cn(-c3ccc(F)c(Cl)c3)nn2)cc1 | i | i | i | i | i | i | nt
Cc1cccc(-c2cc3nc(C)cc(NCCCN(C)C)n3n2)c1 | 65 | i | i | i | nt | nt | i
O=c1[nH]c(=O)n(Cc2ccco2)c2c1C(C(F)(F)F)(C(F)(F)F)N=C(CCc1ccccc1)N2 | 51 | i | i | i | i | i | i | Full FLuc ctr=65
O=C1CSC(=S)N1Cc1cccnc1 | 94 | i | i | i | i | i | 80 | Full FLuc ctr=50
CCC(=O)c1ccc(OCC(=O)OCC(=O)NCC2CCCCC2)cc1 | i | i | i | i | i | nt | nt
CC1(C)C[C@H]2C3=CCC4[C@@]5(C)CC[C@H](O[C@@H]6O[C@H](C(=O)O)[C@@H](O)[C@H](O)[C@H]6O)[C@@](C)(CO)C5CC[C@@]4(C)[C@]3(C)C[C@H](O)[C@@]2(CO)[C@@H](O)[C@@H]1O (some centres not stated) | i | nt | nt | nt | i | i | nt
CC(=O)SC1CC2=CC(=O)CCC2(C)C2CCC3(C)C(CCC34CCC(=O)O4)C12 (configuration not stated) | 50.6 | i | i | i | i | nt | 47.9 | Full FLuc ctr=96.4
CCOC(=O)c1c(C)n(C)c2ccc(OCC(O)CNC(CC)CO)cc12 (configuration not stated) | i | i | i | i | i | i | nt
COc1ccc(C(=O)NC(=C(Cl)Cl)S(=O)(=O)c2ccc(C)cc2)cc1 | nt | i | i | i | i | i | nt
CC1(C)CC(=O)C2=C(C1)c1c(ccc3ccccc13)NC2c1ccc(C(=O)O)cc1 (configuration not stated) | i | i | i | i | i | i | nt
COc1cc(OC)c(OC)cc1/C=C/C(=O)c1ccc(NS(=O)(=O)c2ccc(C)cc2)cc1 | 59 | i | i | i | i | nt | i
Oc1ccc(/C=N/Nc2ccnc3cc(Cl)ccc23)c(O)c1 | i | i | i | i | i | i | nt
Cc1nn(-c2ccccc2)c(C)c1/C=N/NC(=O)c1cc(-c2cccs2)[nH]n1 | 69.8 | i | i | i | i | i | 56.1 | Full FLuc ctr=77.8
COc1ccc(N2CC(C(=O)NCc3n[nH]c(=O)c4ccccc34)CC2=O)cc1 (configuration not stated) | i | i | i | i | nt | nt | nt
CCn1c(CNC(=O)c2ccccc2Br)nnc1SCC(=O)NC1=NCCS1 | i | i | i | i | i | i | nt
CC1Sc2ccc(S(=O)(=O)N3CCC(C(=O)N(C)Cc4ccccc4)CC3)cc2NC1=O (configuration not stated) | i | i | i | i | i | i | nt
COc1cc(/C=C/C(=O)NCc2cccnc2)cc(OC)c1OC | i | i | i | i | i | i | nt
O=C(C#Cc1cccc([N+](=O)[O-])c1)c1ccccc1 | 73 | i | i | i | i | i | 63 | Full FLuc ctr=52
CCCc1nc2oc3c(NCCCN(C)C)ncnc3c2c2c1CCCC2 | 100 | i | i | i | i | i | 85 | Full FLuc ctr=52
